According to ChEMBL document CHEMBL1157620, “1-(Aryl)-6-[alkoxyalkyl]-3-azabicyclo[3.1.0]hexanes and 6-(aryl)-6-[alkoxyalkyl]-3-azabicyclo[3.1.0]hexanes: a new series of potent and selective triple reuptake inhibitors” (J Med Chem, 2010):
pIC50, pKi: −log10 of the molar value. Activity calls are given as the source filed them. No cut-off for these calls is given here.

What was measured:
[1] = molecular target: T1, Sodium-dependent serotonin transporter (Homo sapiens, UniProt P31645); experiment: Inhibition of [3H]serotonin reuptake at human SERT expressed in LLCPK cells by scintillation proximity assay; format: cell-based
T1 sequence (P31645 whole entry): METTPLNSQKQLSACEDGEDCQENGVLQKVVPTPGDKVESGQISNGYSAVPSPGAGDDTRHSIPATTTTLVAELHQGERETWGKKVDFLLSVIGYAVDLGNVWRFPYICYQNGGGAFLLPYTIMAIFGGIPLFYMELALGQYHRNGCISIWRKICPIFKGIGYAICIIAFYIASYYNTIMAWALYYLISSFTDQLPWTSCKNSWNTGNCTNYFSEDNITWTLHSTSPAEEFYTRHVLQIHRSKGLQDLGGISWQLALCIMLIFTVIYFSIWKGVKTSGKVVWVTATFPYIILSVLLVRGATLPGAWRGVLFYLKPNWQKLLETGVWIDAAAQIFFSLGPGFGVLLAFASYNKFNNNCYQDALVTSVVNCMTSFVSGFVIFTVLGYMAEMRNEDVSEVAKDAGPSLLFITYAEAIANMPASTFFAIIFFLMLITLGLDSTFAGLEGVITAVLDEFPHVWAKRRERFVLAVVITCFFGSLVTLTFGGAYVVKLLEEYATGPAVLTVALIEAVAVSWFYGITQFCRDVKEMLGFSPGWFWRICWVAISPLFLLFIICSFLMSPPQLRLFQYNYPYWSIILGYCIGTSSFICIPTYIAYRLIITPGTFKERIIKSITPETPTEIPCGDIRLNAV
Summary of the method: (§1)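 Uptake-SPA on stably transfected LLCPK cells in HEPES buffer, pH 7.4. SERT: 25000 cells/well, 1.5 mg/mL beads, 35 nM [3H]serotonin. NET: 50000 cells/well, 1.5 mg/mL beads, 45 nM [3H]noradrenalin. DAT: 75000 cells/well, 2 mg/mL beads, 75 nM [3H]dopamine. Concentrations are those of the substrate addition. 1 h at room temperature; 4-parameter fit.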

[2] = molecular target: T2, Sodium-dependent noradrenaline transporter (Homo sapiens, UniProt P23975); experiment: Displacement of [3H]nisoxetine from human recombinant NET expressed in BacMam virus-transduced cells by scintillation proximity assay; format: cell-based
T2 sequence (P23975 whole entry): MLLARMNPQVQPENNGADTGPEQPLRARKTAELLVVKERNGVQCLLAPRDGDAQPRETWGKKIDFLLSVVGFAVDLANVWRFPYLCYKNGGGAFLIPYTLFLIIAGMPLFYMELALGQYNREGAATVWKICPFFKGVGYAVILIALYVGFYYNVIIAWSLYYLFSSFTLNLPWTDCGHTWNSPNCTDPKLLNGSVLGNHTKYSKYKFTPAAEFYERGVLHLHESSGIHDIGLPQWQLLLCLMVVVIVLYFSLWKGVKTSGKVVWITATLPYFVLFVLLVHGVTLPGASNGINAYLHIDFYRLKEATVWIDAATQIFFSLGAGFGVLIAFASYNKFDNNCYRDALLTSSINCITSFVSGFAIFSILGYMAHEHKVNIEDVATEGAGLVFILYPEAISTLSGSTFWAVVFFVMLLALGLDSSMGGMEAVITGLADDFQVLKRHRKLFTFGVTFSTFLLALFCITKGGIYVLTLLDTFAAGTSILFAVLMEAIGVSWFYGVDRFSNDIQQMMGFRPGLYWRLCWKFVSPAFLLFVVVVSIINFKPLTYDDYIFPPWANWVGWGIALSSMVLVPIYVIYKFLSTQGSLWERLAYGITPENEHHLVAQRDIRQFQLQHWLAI
Summary of the method: (§2)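 BacMam-transduced membranes in SPA format. SERT: 1 mg/mL beads, 6 μg/mL membranes, 3 nM [3H]citalopram. NET: 2 mg/mL beads, 40 μg/mL membranes, 10 nM [3H]nisoxetine. Incubated overnight at room temperature; pKi from pIC50 by Cheng-Prusoff.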

[3] = molecular target: T3, Sodium-dependent dopamine transporter (Homo sapiens, UniProt Q01959); experiment: Displacement of [3H]WIN-35428 from human recombinant DAT expressed in BacMam virus-transduced cells by scintillation proximity assay; format: cell-based
T3 sequence (Q01959 whole entry): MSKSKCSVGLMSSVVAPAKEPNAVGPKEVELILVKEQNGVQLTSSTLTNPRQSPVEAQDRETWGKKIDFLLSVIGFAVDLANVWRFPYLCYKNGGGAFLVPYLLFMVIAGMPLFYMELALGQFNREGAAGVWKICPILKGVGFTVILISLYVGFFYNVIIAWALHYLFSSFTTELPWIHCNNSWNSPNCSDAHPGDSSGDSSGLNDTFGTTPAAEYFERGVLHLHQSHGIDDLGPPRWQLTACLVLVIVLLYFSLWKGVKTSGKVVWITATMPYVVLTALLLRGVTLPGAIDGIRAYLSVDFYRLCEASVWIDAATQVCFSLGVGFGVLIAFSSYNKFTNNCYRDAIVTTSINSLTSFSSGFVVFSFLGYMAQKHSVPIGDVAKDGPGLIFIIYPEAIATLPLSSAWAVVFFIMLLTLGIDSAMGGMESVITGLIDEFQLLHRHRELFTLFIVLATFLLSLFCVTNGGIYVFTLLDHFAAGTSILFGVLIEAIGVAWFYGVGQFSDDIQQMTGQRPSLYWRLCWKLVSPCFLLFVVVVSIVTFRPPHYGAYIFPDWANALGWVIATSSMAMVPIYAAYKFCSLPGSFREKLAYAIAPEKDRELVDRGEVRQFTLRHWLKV

[4] = molecular target: T3, Sodium-dependent dopamine transporter; experiment: Inhibition of [3H]dopamine reuptake at human DAT expressed in LLCPK cells by scintillation proximity assay; format: cell-based; summary of the method: as §1
[5] = molecular target: T1, Sodium-dependent serotonin transporter; experiment: Displacement of [3H]citalopram from human recombinant SERT expressed in BacMam virus-transduced cells by scintillation proximity assay; format: cell-based; summary of the method: as §2
[6] = molecular target: T2, Sodium-dependent noradrenaline transporter; experiment: Inhibition of [3H]noradrenalin reuptake at human NET expressed in LLCPK cells by scintillation proximity assay; format: cell-based; summary of the method: as §1
Rattus norvegicus [7] = experiment: Increase in extracellular norepinephrine level in frontal cortex of free moving CD rat at 1 mg/kg, ip after 3 hrs by microdialysis; format: functional, organism-based; design: dose 1 mg/kg
Summary of the method: (§3)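 Male CD rats, 280-310 g, with microdialysis probe in left medial prefrontal cortex, freely moving, locomotion recorded at the same time. Dosed ip at 0.1, 0.3 or 1 mg/kg. Dialysate collected every 20 min after 2 h of perfusion, for 3 h post dose. NA, DA and 5-HT by HPLC with electrochemical detection; two-way repeated-measures ANOVA.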

Rattus norvegicus [8] = experiment: Increase in extracellular dopamine level in frontal cortex of free moving CD rat at 1 mg/kg, ip after 3 hrs by microdialysis; format: functional, organism-based; design: dose 1 mg/kg; summary of the method: as §3
Mus musculus [9] = experiment: Increase in spontaneous locomotor activity in CD1 mouse at 10 mg/kg, po administered 120 mins before test measured for 30 mins; format: functional, organism-based; design: dose 10 mg/kg
Summary of the method: (§4)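 CD-1 mice dosed orally at 3, 10 or 30 mg/kg, 120 min before test. Total distance travelled recorded over 30 min in infrared activity boxes.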

Mus musculus [10] = experiment: Antidepressant-like activity in CD1 mouse assessed as reduction in immobility time at 10 mg/kg, po administered 120 mins before test by forced swimming test; format: functional, organism-based; design: dose 10 mg/kg
Summary of the method: (§5)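 Naive male CD-1 mice, 25-30 g, dosed orally 120 min before the swim test. Immobility (floating upright, only small movements to keep the head above water) was scored over the last 4 min of a 6 min session by an observer blind to treatment, from video.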

Mus musculus [11] = experiment: Potentiation of 5-hydroxytryptophan-induced stereotpic behavior in po dosed CD1 mouse administered 120 mins before 5HTP challenge measured for 30 mins; format: functional, organism-based
Summary of the method: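 CD-1 mice dosed orally 120 min before 5-HTP (100 mg/kg ip). Videotaped for 30 min and scored for hyperlocomotion, hind-limb abduction, flat body posture, head twitches/tremor and body tremor.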

Rattus norvegicus [12] = experiment: Increase in extracellular serotonin level in frontal cortex of free moving CD rat at 1 mg/kg, ip after 3 hrs by microdialysis; format: functional, organism-based; design: dose 1 mg/kg; summary of the method: as §3
Rattus norvegicus [13] = experiment: Enhancement of locomotor activity of CD rat at 1 mg/kg, ip; format: functional, organism-based; design: dose 1 mg/kg; summary of the method: as §3
Mus musculus [14] = experiment: Increase in spontaneous locomotor activity in CD1 mouse at 3 mg/kg, po administered 120 mins before test measured for 30 mins; format: functional, organism-based; design: dose 3 mg/kg; summary of the method: as §4
Mus musculus [15] = experiment: Increase in spontaneous locomotor activity in CD1 mouse at 30 mg/kg, po administered 120 mins before test measured for 30 mins; format: functional, organism-based; design: dose 30 mg/kg; summary of the method: as §4
Mus musculus [16] = experiment: Antidepressant-like activity in CD1 mouse assessed as reduction in immobility time at 3 mg/kg, po administered 120 mins before test by forced swimming test; format: functional, organism-based; design: dose 3 mg/kg; summary of the method: as §5
Homo sapiens = species on record: Homo sapiens; experiment: Selectivity for human recombinant SERT over human recombinant DAT
[17] = Blood clearance in rat; format: ADME, organism-based
[18] = Bioavailability in rat; format: ADME, organism-based; conditions: in vivo
[19] = Half life in rat; format: ADME, organism-based; conditions: in vivo
Brain = experiment: (§6) Fraction unbound in rat brain; format: ADME, tissue-based
[20] = Volume of distribution in rat; format: ADME, organism-based; conditions: in vivo
[21] = Ratio of drug level in brain to blood in rat; format: ADME, tissue-based; conditions: read-out: BBR
Cytochrome P450 2C9 = Cytochrome P450 2C9 (Homo sapiens, UniProt P11712); experiment: Inhibition of human CYP2C9 by fluorescence assay; format: ADME
Sequence of Cytochrome P450 2C9 (P11712 whole entry): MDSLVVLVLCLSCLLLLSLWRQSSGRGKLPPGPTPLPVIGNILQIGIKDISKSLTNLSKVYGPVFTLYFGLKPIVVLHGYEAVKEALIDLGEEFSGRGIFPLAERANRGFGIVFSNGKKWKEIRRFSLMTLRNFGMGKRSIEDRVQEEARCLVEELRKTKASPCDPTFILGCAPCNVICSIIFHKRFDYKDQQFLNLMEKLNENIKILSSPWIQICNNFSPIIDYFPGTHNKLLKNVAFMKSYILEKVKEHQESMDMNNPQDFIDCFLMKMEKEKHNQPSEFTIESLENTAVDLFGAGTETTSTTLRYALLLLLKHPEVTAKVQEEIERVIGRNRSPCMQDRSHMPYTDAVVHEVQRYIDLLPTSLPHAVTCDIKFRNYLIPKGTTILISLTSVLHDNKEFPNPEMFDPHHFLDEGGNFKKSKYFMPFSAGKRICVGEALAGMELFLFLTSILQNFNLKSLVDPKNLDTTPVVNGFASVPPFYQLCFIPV
Summary of the method: (§7)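 Recombinant human P450 bactosomes (0.1 mg/mL) in 50 mM phosphate, pH 7.4. Test compound at 0.1-10 μM, preincubated 10 min at 37 °C with fluorogenic substrate: ethoxyresorufin 0.5 μM (1A2), FCA 50 μM (2C9), BMC 10 μM (2C19), MMC 10 μM (2D6).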

[22] = molecular target: Sodium-dependent serotonin transporter (Rattus norvegicus, UniProt P31652); experiment: Displacement of [3H]citalopram from rat cortex SERT by filtration binding assay
Sequence of Sodium-dependent serotonin transporter (Rattus norvegicus, UniProt P31652) (P31652 whole entry): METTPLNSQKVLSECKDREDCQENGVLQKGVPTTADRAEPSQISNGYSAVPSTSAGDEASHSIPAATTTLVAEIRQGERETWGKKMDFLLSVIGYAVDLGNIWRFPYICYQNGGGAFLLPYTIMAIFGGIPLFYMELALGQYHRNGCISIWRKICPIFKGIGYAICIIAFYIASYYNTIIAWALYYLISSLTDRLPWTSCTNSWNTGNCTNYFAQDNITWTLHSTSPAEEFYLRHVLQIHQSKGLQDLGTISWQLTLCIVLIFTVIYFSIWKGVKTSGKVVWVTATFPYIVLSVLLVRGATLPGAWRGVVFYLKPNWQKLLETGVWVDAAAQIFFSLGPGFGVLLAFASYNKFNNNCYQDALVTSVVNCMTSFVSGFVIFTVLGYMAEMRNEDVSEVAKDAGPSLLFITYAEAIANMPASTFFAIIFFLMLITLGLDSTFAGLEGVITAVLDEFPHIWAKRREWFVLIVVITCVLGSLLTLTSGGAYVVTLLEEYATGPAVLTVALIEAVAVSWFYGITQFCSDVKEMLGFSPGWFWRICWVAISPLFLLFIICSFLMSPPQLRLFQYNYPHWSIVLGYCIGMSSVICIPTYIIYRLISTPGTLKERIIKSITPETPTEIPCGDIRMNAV
Summary of the method: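 Native brain tissue filtration binding, run as for the recombinant transporters. SERT on rat or mouse cortex (20 and 7 μg protein/well respectively). NET on rat hippocampus (40 μg/well). DAT on rat striatum (20 μg/well).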

Liver microsomes [23] = experiment: Intrinsic clearance in human liver microsomes assessed per gram of protein at 0.5 uM after 30 mins by HPLC-MS/MS analysis; format: ADME, Microsome; conditions: microsomes, 0.5 h, 0.5 µM
Summary of the method: (§8)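 Compound at 0.5 μM with rat or human liver microsomes (0.5 mg protein/mL), 50 mM phosphate, pH 7.4, 37 °C, started with NADPH. Sampled at 0-30 min, acetonitrile quench, HPLC-MS/MS. CLi from first-order elimination constant, scaled assuming 52.5 mg microsomal protein/g.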

Cytochrome P450 2D6 = Cytochrome P450 2D6 (Homo sapiens, UniProt P10635); experiment: Inhibition of human […] by fluorescence assay; format: ADME; summary of the method: as §7
Sequence of Cytochrome P450 2D6 (P10635 whole entry): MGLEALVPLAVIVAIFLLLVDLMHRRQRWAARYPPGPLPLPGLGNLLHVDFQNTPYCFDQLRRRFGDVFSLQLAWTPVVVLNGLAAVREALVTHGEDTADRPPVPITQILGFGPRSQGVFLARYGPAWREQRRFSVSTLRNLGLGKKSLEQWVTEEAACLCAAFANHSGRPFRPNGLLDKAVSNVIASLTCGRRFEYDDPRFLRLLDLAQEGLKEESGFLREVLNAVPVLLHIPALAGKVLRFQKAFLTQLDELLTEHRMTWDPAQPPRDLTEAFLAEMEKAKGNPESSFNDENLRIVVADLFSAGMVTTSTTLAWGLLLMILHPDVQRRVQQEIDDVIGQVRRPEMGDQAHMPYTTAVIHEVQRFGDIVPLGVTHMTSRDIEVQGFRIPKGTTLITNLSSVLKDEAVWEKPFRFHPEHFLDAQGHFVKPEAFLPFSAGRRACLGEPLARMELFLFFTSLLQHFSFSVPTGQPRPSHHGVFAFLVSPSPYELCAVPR

[24] = molecular target: T1, Sodium-dependent serotonin transporter; experiment: Displacement of [3H]citalopram from human recombinant SERT expressed in LLCPK cells by liquid scintillation counting; format: cell-based
Summary of the method: (§9)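 Filtration binding on stably transfected LLCPK cell membranes, 2 h at room temperature. SERT: 0.25 nM [3H]citalopram, about 2.5 μg protein/well, NSB with 10 μM fluoxetine. NET: 1.5 nM [3H]nisoxetine, 4.8 μg/well, NSB with 10 μM desipramine. DAT: 10 nM [3H]WIN-35,428, 9.6 μg/well, NSB with 10 μM GBR-12909. Filter-bound radioactivity counted; 4-parameter fit, pKi by Cheng-Prusoff.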

Cytochrome P450 1A2 = molecular target: T4, Cytochrome P450 1A2 (Homo sapiens, UniProt P05177); experiment: Inhibition of human CYP1A2 by fluorescence assay; format: ADME; summary of the method: as §7
T4 sequence (P05177 whole entry): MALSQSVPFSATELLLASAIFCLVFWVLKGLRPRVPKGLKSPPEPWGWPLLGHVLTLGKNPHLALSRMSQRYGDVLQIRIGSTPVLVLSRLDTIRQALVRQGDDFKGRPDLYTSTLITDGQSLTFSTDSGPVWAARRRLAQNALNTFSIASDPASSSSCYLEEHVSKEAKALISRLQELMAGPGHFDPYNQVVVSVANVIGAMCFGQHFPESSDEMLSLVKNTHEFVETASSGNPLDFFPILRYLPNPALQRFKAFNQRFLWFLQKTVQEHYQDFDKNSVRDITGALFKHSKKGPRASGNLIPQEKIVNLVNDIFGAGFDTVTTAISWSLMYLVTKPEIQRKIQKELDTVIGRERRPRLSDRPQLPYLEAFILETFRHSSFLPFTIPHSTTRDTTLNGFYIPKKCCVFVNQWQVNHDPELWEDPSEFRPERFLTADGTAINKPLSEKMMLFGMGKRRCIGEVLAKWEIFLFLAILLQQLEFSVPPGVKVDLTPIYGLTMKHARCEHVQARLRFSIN

[25] = molecular target: T3, Sodium-dependent dopamine transporter; experiment: Displacement of [N-methyl-3H]WIN-35428 from human recombinant DAT expressed in LLCPK cells by liquid scintillation counting; format: cell-based; summary of the method: as §9
Cytochrome P450 2C19 = Cytochrome P450 2C19 (Homo sapiens, UniProt P33261); experiment: Inhibition of human CYP2C19 by fluorescence assay; format: ADME; summary of the method: as §7
Sequence of Cytochrome P450 2C19 (P33261 whole entry): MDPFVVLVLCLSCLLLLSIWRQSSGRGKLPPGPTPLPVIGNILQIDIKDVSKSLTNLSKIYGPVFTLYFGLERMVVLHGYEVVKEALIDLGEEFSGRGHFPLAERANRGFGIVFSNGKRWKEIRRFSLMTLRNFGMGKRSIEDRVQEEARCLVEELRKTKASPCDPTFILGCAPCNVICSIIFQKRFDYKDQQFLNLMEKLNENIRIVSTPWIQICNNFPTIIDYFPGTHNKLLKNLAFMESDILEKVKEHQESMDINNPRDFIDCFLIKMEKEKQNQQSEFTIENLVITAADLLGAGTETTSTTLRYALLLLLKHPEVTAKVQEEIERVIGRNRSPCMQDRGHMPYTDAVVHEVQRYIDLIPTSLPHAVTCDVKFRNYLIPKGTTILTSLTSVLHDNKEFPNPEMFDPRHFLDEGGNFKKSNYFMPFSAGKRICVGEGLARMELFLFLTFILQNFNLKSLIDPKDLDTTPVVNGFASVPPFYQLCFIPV

Cytochrome P450 3A4 = Cytochrome P450 3A4 (Homo sapiens, UniProt P08684); experiment: Inhibition of human CYP3A4 by fluorescence assay
Sequence of Cytochrome P450 3A4 (P08684 whole entry): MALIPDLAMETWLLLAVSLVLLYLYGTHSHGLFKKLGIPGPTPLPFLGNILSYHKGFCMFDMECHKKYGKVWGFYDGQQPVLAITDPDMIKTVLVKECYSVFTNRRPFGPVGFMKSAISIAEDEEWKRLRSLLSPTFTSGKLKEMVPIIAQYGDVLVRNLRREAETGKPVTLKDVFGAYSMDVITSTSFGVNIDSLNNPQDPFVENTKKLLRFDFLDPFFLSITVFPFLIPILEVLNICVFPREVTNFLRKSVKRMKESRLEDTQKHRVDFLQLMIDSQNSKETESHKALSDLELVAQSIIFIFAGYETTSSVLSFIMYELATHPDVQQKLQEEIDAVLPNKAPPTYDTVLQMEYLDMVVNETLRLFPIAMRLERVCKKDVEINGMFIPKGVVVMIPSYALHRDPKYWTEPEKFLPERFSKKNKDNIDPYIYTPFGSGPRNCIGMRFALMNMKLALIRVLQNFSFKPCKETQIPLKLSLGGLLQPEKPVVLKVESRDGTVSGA

Liver microsomes [26] = experiment: Intrinsic clearance in rat liver microsomes assessed per gram of protein at 0.5 uM after 30 mins by HPLC-MS/MS analysis; format: ADME, Microsome; conditions: microsomes, 0.5 h, 0.5 µM; summary of the method: as §8
[27] = molecular target: T2, Sodium-dependent noradrenaline transporter; experiment: Displacement of [N-methyl-3H]nisoxetine from human recombinant NET expressed in LLCPK cells by liquid scintillation counting; format: cell-based; summary of the method: as §9
[28] = as §6; format: ADME, tissue-based; conditions: brain
Mus musculus [29] = experiment: Potentiation of 5-hydroxytryptophan-induced stereotpic behavior in CD1 mouse at 10 mg/kg, po administered 120 mins before 5HTP challenge measured for 30 mins; format: functional, organism-based; design: dose 10 mg/kg
Summary of the method: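 Naive male CD-1 mice (25-30 g) were dosed orally 120 min before an ip injection of 5-HTP (100 mg/kg). Each mouse was then placed alone in a perspex box and videotaped. For the next 30 min, observers scored aimless hyperlocomotor activity, hind-limb abduction, flat body posture, head twitches/tremor and body tremor.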

For `Cc1csc(C[C@H]2[C@@H]3CNC[C@@]32c2ccc(Cl)c(Cl)c2)n1` (relative stereo), the pIC50 [1] was 9.00, the pKi [2] was 9.90 and the pKi [3] was 7.70. For the same compound, the pIC50 [4] was 7.70, the pKi [5] was 10.10 and the pIC50 [6] was 9.60.

For `CCOC[C@H]1[C@@H]2CNC[C@@]21c1ccc(Cl)c(Cl)c1`, the Activity (Rattus norvegicus [7]) was “Active”, the Activity (Rattus norvegicus [8]) was “Active” and the Activity (Mus musculus [9]) was “Active”. The Activity (Mus musculus [10]) was “Active”, the Activity (Mus musculus [11]) was “Dose-dependent effect” and the Activity (Rattus norvegicus [12]) was “Active”. For the same compound, the Activity (Rattus norvegicus [13]) was “Active”, the Activity (Mus musculus [14]) was “inactive” and the Activity (Mus musculus [15]) was “inactive”. The Activity (Mus musculus [16]) was “Active” and the Selectivity ratio (Homo sapiens) was 50.

For `COCC[C@H]1[C@]2(C)CNC[C@]12c1ccc(Cl)c(Cl)c1` (relative stereo), the pIC50 [1] was 8.80, the pKi [2] was 9.00 and the pKi [3] was 7.30. It also gave a pIC50 [4] of 7.80, a pKi [5] of 9.60 and a pIC50 [6] of 9.40.

`FC(F)(F)COC[C@H]1[C@@H]2CNC[C@@]21c1ccc(Cl)c(Cl)c1` showed a clearance [17] of 42 mL/min/kg, a pKi [2] of 6.46 and a pKi [3] of 6.20. The bioavailability [18] was 41%, the pKi [5] was 7.25 and the half-life [19] was 1.4 h. For the same compound, the Fu (Brain) was 0.6% and the Vd [20] was 3.2 L/kg.

`COC[C@H]1[C@@H]2CNC[C@@]21c1ccc(Cl)c(Cl)c1` (relative stereo) showed a clearance [17] of 16 mL/min/kg, a pKi [2] of 8.76 and a pKi [3] of 7.25. For the same compound, the Kp [21] was 4, the pIC50 (Cytochrome P450 2C9) was < 5.22 and the pKi [22] was 8.75. The CL (Liver microsomes [23]) was < 0.5 mL/min/g, the pIC50 (Cytochrome P450 2D6) was < 5.22 and the pKi [24] was 9.13. The bioavailability [18] was 94%, the pIC50 (Cytochrome P450 1A2) was < 5.22 and the pKi [25] was 7.07. The pKi [5] was 9.12, the pIC50 (Cytochrome P450 2C19) was < 5.22 and the pIC50 (Cytochrome P450 3A4) was < 5.22. The half-life [19] was 2.4 h, the CL (Liver microsomes [26]) was 3.8 mL/min/g and the pKi [27] was 8.34. For the same compound, the fraction unbound [28] was 0.027 and the Vd [20] was 2.9 L/kg.

In the case of `CN(C)CCCC1(c2ccc(F)cc2)OCc2cc(C#N)ccc21` (configuration not stated), the Activity (Mus musculus [29]) was “Active”.
